ChEMBL document CHEMBL3297719, “Hybrid dopamine uptake blocker-serotonin releaser ligands: a new twist on transporter-focused therapeutics” (ACS Med Chem Lett, 2014)
pEC50, pIC50, pKi: −log10 of the molar value. Calls of active or inactive are those of the source. The rule behind the calls is not given here.

Assays:
[1] = target: T1, Sodium-dependent serotonin transporter (Rattus norvegicus, UniProt P31652); assay: Induction of SERT-mediated serotonin release in rat synaptosomes; type: subcellular, Brain
T1 sequence (P31652 whole entry): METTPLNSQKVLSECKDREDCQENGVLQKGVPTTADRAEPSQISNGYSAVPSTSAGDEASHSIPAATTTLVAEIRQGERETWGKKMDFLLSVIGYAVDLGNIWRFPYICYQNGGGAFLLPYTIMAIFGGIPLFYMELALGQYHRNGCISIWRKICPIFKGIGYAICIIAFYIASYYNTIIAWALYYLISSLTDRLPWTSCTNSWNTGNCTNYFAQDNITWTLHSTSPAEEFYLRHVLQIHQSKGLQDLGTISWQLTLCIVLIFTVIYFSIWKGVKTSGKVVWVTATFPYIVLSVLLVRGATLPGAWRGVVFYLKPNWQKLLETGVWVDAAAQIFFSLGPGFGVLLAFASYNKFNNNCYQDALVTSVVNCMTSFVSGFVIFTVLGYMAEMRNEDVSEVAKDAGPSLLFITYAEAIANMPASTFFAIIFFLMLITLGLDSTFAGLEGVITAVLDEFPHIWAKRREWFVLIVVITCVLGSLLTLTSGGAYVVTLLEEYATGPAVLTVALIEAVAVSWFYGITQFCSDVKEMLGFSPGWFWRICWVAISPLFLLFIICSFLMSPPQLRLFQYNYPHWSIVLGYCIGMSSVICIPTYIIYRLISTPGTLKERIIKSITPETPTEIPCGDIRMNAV
Outline: (§1)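 Synaptosomes prepared from rat brain homogenate. Each compound was run in both the release assay and the uptake-inhibition assay to classify it as a releasing substrate or an uptake inhibitor. Dose-response curves were then completed only for the assigned activity. Values are means ± SD from N = 3 experiments, each performed in triplicate.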

[2] = target: Transporter (Rattus norvegicus) (UniProt Q63380); assay: Inhibition of NET-mediated norepinephrine uptake in rat synaptosomes; type: subcellular; conditions: Brain; outline: as §1
Sequence of Transporter (Rattus norvegicus) (Q63380 as listed by the source): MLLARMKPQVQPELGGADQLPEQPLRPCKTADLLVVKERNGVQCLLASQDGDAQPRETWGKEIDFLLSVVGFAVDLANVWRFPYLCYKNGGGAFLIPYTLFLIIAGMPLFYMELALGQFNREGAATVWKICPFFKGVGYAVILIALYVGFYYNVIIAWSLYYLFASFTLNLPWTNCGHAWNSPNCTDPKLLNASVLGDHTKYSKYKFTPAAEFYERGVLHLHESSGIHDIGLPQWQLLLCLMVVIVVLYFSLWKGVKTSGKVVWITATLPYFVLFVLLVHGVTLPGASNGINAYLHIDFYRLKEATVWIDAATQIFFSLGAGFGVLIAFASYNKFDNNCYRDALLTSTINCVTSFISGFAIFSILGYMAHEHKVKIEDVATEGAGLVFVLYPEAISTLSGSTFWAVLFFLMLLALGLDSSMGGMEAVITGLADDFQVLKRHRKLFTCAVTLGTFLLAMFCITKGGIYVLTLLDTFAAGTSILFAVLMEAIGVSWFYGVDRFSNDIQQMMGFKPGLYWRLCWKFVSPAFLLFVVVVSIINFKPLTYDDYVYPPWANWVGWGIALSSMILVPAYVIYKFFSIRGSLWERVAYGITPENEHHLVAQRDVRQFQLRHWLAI

[3] = target: Transporter (Rattus norvegicus) (UniProt Q63380); assay: Induction of NET-mediated norepinephrine release in rat synaptosomes; type: subcellular; conditions: Brain; outline: as §1
[4] = target: 5-hydroxytryptamine receptor 2A (Homo sapiens) (UniProt P28223); assay: Agonist activity at human 5HT2A expressed in HEK293 cells at 10 uM by calcium mobilization assay; type: functional, cell-based
Sequence of 5-hydroxytryptamine receptor 2A (Homo sapiens) (P28223 whole entry): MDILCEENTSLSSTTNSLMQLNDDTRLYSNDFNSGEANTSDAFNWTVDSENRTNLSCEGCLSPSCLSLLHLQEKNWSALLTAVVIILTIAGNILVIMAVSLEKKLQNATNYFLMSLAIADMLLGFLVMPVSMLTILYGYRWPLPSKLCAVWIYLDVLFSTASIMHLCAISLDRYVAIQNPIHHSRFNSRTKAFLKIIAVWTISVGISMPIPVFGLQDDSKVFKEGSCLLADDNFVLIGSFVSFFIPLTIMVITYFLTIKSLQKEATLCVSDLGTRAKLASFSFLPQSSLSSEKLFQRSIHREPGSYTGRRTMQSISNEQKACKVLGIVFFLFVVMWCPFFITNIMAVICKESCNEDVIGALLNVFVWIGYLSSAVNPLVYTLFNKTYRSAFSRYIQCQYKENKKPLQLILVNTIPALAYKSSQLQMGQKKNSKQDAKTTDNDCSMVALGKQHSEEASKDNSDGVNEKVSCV

[5] = target: 5-hydroxytryptamine receptor 2B (Homo sapiens) (UniProt P41595); assay: Agonist activity at human 5HT2B expressed in HEK293 cells at 10 uM by calcium mobilization assay; type: functional, cell-based
Sequence of 5-hydroxytryptamine receptor 2B (Homo sapiens) (P41595 whole entry): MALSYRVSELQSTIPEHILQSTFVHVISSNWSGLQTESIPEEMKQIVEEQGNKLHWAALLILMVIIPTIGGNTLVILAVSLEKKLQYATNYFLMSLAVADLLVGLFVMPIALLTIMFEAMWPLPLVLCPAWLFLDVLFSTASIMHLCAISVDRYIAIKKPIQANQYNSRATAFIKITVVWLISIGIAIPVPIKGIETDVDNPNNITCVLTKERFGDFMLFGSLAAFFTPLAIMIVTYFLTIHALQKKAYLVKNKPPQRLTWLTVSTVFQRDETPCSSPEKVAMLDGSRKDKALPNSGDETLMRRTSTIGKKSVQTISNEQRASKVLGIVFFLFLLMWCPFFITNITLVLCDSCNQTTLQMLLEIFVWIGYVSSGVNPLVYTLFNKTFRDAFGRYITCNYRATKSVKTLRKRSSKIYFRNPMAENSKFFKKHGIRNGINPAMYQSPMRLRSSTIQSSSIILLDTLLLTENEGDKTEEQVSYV

[6] = target: 5-hydroxytryptamine receptor 2B (Homo sapiens) (UniProt P41595); assay: Agonist activity at human 5HT2C expressed in HEK293 cells at 10 uM by calcium mobilization assay; type: functional, cell-based
[7] = target: T2, 5-hydroxytryptamine receptor 1A (Homo sapiens) (UniProt P08908); assay: Agonist activity at human 5HT1A expressed in CHO cells coexpressing Galpha16 at 10 uM by calcium mobilization assay; type: functional, cell-based
T2 sequence (whole entry): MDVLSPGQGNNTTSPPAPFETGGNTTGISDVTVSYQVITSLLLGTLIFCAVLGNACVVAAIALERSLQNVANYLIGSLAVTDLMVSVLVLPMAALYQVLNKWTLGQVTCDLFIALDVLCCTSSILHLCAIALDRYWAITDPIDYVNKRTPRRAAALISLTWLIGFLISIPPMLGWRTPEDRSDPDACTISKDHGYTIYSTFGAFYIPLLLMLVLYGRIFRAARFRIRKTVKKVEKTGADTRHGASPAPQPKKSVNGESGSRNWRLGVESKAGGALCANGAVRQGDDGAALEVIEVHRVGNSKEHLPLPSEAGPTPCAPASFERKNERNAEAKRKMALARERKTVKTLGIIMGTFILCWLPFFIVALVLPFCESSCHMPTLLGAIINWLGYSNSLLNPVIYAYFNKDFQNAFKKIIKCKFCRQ

[8] = target: 5-hydroxytryptamine receptor 2A (Homo sapiens) (UniProt P28223); assay: Agonist activity at human 5HT2A expressed in CHOK1 cells at 10 uM after 3 hrs by beta-arrestin recruitment assay; type: cell-based; conditions: CHO-K1
[9] = target: T3, Sodium-dependent dopamine transporter (Rattus norvegicus, UniProt P23977); assay: Inhibition of DAT-mediated dopamine uptake in rat synaptosomes; type: subcellular, Brain; outline: as §1
T3 sequence (P23977 whole entry): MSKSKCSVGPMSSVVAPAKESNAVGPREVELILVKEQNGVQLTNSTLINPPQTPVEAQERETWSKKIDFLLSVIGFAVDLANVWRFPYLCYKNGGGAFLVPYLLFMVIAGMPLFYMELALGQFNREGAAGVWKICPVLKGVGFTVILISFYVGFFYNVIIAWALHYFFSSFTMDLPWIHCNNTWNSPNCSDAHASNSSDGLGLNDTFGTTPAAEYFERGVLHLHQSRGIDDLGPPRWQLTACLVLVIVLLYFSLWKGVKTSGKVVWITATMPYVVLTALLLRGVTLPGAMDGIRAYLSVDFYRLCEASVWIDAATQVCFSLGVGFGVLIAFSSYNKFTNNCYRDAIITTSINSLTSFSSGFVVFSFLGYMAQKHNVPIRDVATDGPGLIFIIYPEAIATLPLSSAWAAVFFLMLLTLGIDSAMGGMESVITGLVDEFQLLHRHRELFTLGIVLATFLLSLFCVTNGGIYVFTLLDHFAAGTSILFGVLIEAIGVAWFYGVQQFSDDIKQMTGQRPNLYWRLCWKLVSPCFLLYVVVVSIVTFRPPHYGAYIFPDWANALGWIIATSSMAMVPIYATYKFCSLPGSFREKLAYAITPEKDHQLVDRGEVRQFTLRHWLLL

[10] = target: Sodium-dependent dopamine transporter (Homo sapiens, UniProt Q01959); assay: Inhibition of DAT (unknown origin)-mediated dopamine reuptake
Sequence of Sodium-dependent dopamine transporter (Homo sapiens, UniProt Q01959) (Q01959 whole entry): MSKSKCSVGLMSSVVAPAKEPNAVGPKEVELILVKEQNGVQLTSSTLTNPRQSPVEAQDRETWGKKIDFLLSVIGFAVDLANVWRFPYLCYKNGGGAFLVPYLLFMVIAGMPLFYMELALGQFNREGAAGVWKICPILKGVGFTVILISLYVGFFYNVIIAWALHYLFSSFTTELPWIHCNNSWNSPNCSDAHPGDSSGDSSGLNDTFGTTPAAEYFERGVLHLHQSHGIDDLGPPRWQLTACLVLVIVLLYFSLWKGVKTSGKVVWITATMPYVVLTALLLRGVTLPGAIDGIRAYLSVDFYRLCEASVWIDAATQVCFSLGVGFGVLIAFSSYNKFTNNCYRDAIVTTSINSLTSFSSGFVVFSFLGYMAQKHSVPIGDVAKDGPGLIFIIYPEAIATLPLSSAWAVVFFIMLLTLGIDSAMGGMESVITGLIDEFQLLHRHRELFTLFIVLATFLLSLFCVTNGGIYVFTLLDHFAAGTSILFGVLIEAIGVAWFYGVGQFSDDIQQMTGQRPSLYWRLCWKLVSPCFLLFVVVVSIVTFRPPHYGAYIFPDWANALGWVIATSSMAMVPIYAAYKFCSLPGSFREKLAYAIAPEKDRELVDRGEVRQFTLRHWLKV

[11] = target: Sodium-dependent serotonin transporter (Homo sapiens, UniProt P31645); assay: Induction of SERT (unknown origin)-mediated serotonin release
Sequence of Sodium-dependent serotonin transporter (Homo sapiens, UniProt P31645) (P31645 whole entry): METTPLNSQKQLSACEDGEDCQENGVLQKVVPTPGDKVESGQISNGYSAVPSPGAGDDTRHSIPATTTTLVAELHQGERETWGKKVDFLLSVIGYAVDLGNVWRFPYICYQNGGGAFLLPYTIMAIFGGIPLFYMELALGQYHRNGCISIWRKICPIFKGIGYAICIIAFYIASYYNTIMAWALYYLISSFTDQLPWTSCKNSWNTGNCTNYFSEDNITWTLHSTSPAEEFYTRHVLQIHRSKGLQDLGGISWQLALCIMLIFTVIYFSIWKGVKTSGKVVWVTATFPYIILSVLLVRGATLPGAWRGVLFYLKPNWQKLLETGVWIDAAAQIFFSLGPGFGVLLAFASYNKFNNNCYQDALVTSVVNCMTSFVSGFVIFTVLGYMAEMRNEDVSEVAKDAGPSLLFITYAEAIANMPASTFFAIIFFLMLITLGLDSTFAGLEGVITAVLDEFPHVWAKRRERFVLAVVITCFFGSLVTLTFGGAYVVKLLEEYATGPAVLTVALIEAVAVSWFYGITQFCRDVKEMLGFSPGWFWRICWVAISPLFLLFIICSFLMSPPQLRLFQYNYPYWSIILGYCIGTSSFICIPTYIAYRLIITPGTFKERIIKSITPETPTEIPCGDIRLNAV

[12] = target: T1, Sodium-dependent serotonin transporter; assay: Inhibition of SERT-mediated serotonin uptake in rat synaptosomes; type: subcellular, Brain; outline: as §1
[13] = target: T3, Sodium-dependent dopamine transporter; assay: Induction of DAT-mediated dopamine release in rat synaptosomes; type: subcellular, Brain; outline: as §1

Structure (SMILES) | pEC50 [1] | inhibition [2] | Activity [3] | Activity [4] | Activity [5] | Activity [6] | Activity [7] | Activity [8] | pIC50 [9] | pKi [10] | pEC50 [11] | pIC50 [12] | pEC50 [13]
COc1cccc(C(=O)C(C)NC2CC2)c1 (stereo not drawn) | 5.99 | Active | Active | inactive | inactive | inactive | inactive | inactive | 5.62 |  |  |  | 
CCNC(C)C(=O)c1ccccc1 (stereo not drawn) |  |  |  |  |  |  |  |  |  | 5.99 | 5.67 |  | 
CCCC(N)Cc1ccccc1 (stereo not drawn) |  | Active | Active | inactive | inactive | inactive | inactive | inactive | 5.59 |  |  | < 5.00 | 
CC(N)Cc1cccc(Cl)c1 (stereo not drawn) |  | Active | Active | inactive | inactive | inactive | inactive | inactive |  |  |  |  | 
CCNC(C)C(=O)c1cccc(Cl)c1 (stereo not drawn) |  | Active | Active | inactive | inactive | inactive | inactive | inactive | 5.23 |  |  | < 5.00 | 
C[C@@H](NC1CC1)C(=O)c1cccc(Cl)c1 | 6.13 | Active | Active | inactive | inactive | inactive | inactive | inactive | 6.43 |  |  |  | 
CCC(NC)C(=O)c1ccccc1 (stereo not drawn) |  | Active | Active | inactive | inactive | inactive | inactive | inactive |  |  |  | < 5.00 | 6.39
CCCNC(C)C(=O)c1cccc(Cl)c1 (stereo not drawn) |  | Active | Active | inactive | inactive | inactive | inactive | inactive | 6.10 |  |  | < 5.00 | 
CC(NC1CC1)C(=O)c1cccc(Cl)c1 (stereo not drawn) | 5.88 | Active | Active | inactive | inactive | inactive | inactive | inactive | 6.27 |  |  |  | 
Cc1cccc(C(=O)C(C)NC2CC2)c1 (stereo not drawn) | 5.97 | Active | Active | inactive | inactive | inactive | inactive | inactive | 5.96 |  |  |  | 
CC(NC1CC1)C(=O)c1cccc(Br)c1 (stereo not drawn) | 6.21 | Active | Active | inactive | inactive | inactive | inactive | inactive | 6.41 |  |  |  | 
CC(NC1CC1)C(=O)c1ccc(Cl)cc1 (stereo not drawn) | 5.79 | Active | Active | inactive | inactive | inactive | inactive | inactive | 5.70 |  |  |  | 
Cc1ccc(C(=O)C(C)NC2CC2)cc1 (stereo not drawn) | 6.18 | Active | Active | inactive | inactive | inactive | inactive | inactive | 5.96 |  |  |  | 
C[C@H](NC1CC1)C(=O)c1cccc(Cl)c1 | 6.25 | Active | Active | inactive | inactive | inactive | inactive | inactive | 6.53 |  |  |  | 
CNC(C)C(=O)c1cccc(Cl)c1 (stereo not drawn) | 6.39 | Active | Active | inactive | inactive | inactive | inactive | inactive |  |  |  |  | 7.33
CCC(Cc1ccccc1)NC (stereo not drawn) | 5.33 | Active | Active | inactive | inactive | inactive | inactive | inactive |  |  |  |  | 6.65
Cc1ccc(C(=O)C(C)NC2CC2)cc1Cl (stereo not drawn) | 6.74 | Active | Active | inactive | inactive | inactive | inactive | inactive | 6.23 |  |  |  | 
CC(NC1CC1)C(=O)c1ccc(Cl)c(Cl)c1 (stereo not drawn) | 6.45 | Active | Active | inactive | inactive | inactive | inactive | inactive | 6.37 |  |  |  | 
